Consider 96 compounds from PubChem BioAssay AID719 (SRMLSC, 2007).

In all, about 85,000 compounds went through this assay and about 940 (1.1%) were called active. This is one part of a sample in which actives are shown more often than they occur. Values without a mark were called inactive.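 How the source made its calls: active means viability at or below 50% in the single dose screen; inactive means viability above 50%.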

A short description of this experiment: antiproliferative effect on LL 47 fibroblasts – human, LL 47 cells, CellTiter-Glo luminescence, primary screen (AID 719).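 Further: compound exposure lasted 72 h before the ATP readout; 100% = median luminescence of untreated cell-only wells.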 The settings on record: LL 47 human lung fibroblast viability, ATP luminescence; at 10 µM; active compounds read low. In short, it runs like this: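 Test system: LL 47 human lung fibroblasts; Quantity: 1,150 cells/well; Buffer or medium: IMEM plus 15% FBS; Dosing: tenfold compound dosing solution, DMSO at 0.1%; Timing: overnight cell rest, 72 h compound treatment at 37 °C; Detection: ATP-based CellTiter-Glo luminescent readout; Read-out basis: viability percentage against median untreated-cell control; Controls: cell-only wells, no compound.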
(In general: In ATP-based viability assays light output follows the ATP content of the culture.)
For orientation: viability means a read-out of living cells in per cent, often relative to untreated cells. For the compound `CCCCN(CCCC)C(=O)CCS(=O)(=O)c1ccc2c(c1)n(C)c(=O)c(=O)n2C`, the viability was 96.8%.

Turning to `c1ccc(-n2nc3ccccc3n2)cc1`, the viability was 100%.

Consider `COc1ccc(C)cc1S(=O)(=O)NCCc1ccccc1`, for which the viability is 97.6%.

On to `Cc1cc(Br)ccc1NC(=O)C1CCCO1` (stereo unspecified), for which the viability was 91.1%.

For `Clc1cccc(N=C2NN=C(c3ccc4c(c3)OCCO4)CS2)c1`, the viability was 101%.

For `CC(=O)CCS(=O)(=O)c1ccc(C)c(C)c1`, the viability is 32.5% (active).

Consider `CCOc1ccc(Cn2nnc(C(=O)Nc3ccc(OC)cc3OC)c2N)cc1`, for which the viability was 81.2%.

On to `CN(C)S(=O)(=O)c1ccc(N2CCCC2)c(C(=O)NCc2ccccc2)c1`, for which the viability was 98.3%.

For the compound `Cc1cccc(NC(=O)Nc2cccc(Oc3c(F)c(F)c(F)c(F)c3F)c2)c1`, the viability was 49.6% (active).

On to `CC1=CC(C)(C)Nc2ccc(OC(=O)CN3C(=O)C4CCCCC4C3=O)cc21` (stereo unspecified), for which the viability is 39.7% (active).

Regarding `Cc1ccc(NC(=O)N2CCC(c3nc4c(nnn4Cc4c(F)cccc4Cl)c(=O)[nH]3)CC2)cc1`, the viability is 95%.

Consider `CCCCC(C(=O)OCC(=O)c1ccc(OC)cc1)N1C(=O)c2ccccc2C1=O` (stereo unspecified), for which the viability was 93.2%.

With `O=C(CCS(=O)(=O)c1ccccc1)Nc1nc2c(s1)CCCC2`, the viability is 47.7% (active).

`Cc1cc(C(=O)OC(C)C(=O)Nc2cccc(S(=O)(=O)N3CCOCC3)c2)c(C)o1` (stereo unspecified): the viability is 30.6% (active).

As for `CCOc1ccc(-n2c(N)c(C(=O)NCC3CCCO3)sc2=S)cc1` (stereo unspecified), the viability is 101%.

Consider `Cc1ccc(CN(C(=O)c2sc3ccccc3c2Cl)C2CCS(=O)(=O)C2)cc1` (stereo unspecified), for which the viability was 89.4%.

As for `CC1=C(C(=O)Nc2ccccc2)C(c2ccco2)C(C#N)=C(SCC(N)=O)N1` (stereo unspecified), the viability was 88.2%.

As for `O=C(Cc1cccc2ccccc12)Nc1ccc2oc(-c3ccccc3)nc2c1`, the viability was 99%.

Take `COC(=O)CSc1nc2c(c(C3CC=CCC3)c1C#N)CCC2` (stereo unspecified): the viability was 101%.

With `Cc1ccc(-c2cc(C(=O)NCC3CCCO3)c3ccccc3n2)o1` (stereo unspecified), the viability is 98.3%.

For the compound `CCCCOc1ccc(N(CC(=O)NCC2CCCO2)C(=O)CCC(=O)Nc2cc(C)ccn2)cc1` (stereo unspecified), the viability is 91.1%.

In the case of `Cc1ccc(C(=O)NCC2CCCO2)o1` (stereo unspecified), the viability was 101%.

As to `Cc1nc(Nc2ccc3c(c2)OCCO3)c2nnn(Cc3ccccc3Cl)c2n1`, the viability is 98.4%.

For the compound `CS(=O)(=O)n1nc(-c2ccccc2)nc1NCc1ccco1`, the viability is 105%.

Take `CCCc1nc2sc3c(c2c(=O)n1NC(=O)CCCl)CCCC3`: the viability is 80.4%.

`COc1ccccc1N1CCN(Cc2nnnn2CCc2ccccc2)CC1`: the viability is 101%.

Take `O=C(Nc1cccc(NC(=O)c2ccco2)c1)c1cnccn1`: the viability was 103%.

As to `COc1ccc(C2=CC(c3cccc(OC)c3)n3nnnc3N2)cc1` (stereo unspecified), the viability was 86.1%.

Turning to `COc1ccc(CN(CC(=O)NC2CCCC2)C(=O)CCC(=O)Nc2cc(C)on2)cc1`, the viability was 101%.

As to `Cc1cc(C)c2c(n1)nn1c(N3CCOCC3)cc(C)nc21`, the viability is 82.4%.

On to `CCOC(=O)N1CCN(C(=O)c2nn(-c3ccc(C)cc3)c(=O)c3c2c2ccccc2n3C)CC1`, for which the viability is 19.7% (active).

Turning to `CCCNC(=O)CN(Cc1ccccc1F)S(=O)(=O)c1ccc(C)cc1`, the viability is 105%.

As for `CCn1c(=O)c(=O)n(CC)c2cc(S(=O)(=O)N3CCc4ccccc43)ccc21`, the viability was 70.5%.

Regarding `Cc1cccc(N2CCN(C(=O)c3cnn4c(C(F)F)cc(-c5ccccc5)nc34)CC2)c1C`, the viability was 87.9%.

On to `Cc1nc(NC(=O)C2CCCCC2)sc1C`, for which the viability was 108%.

For `Fc1ccccc1/C=C1\CCCC2=C1Nc1ncnn1C2c1ccccc1F` (stereo unspecified), the viability is 3.89% (active).

On to `Cc1cccc2nc(CSc3nc4[nH]ncc4c(=O)n3-c3cccc(Cl)c3)cc(=O)n12`, for which the viability was 68.1%.

Consider `CCN1CCN(C(c2cccnc2)c2cc(Cl)c3cccnc3c2O)CC1` (stereo unspecified), for which the viability was 75.3%.

Turning to `CCN(CC)C(=O)CSc1nnc(-c2cccc(OC)c2)o1`, the viability is 101%.

For `Cc1ccc(-n2c(SCC(=O)Nc3ccc4c(c3)OCO4)nnc2-c2ccoc2C)cc1`, the viability is 99%.

For the compound `CCCc1[nH]nc2c1C(c1ccc(OC(=O)c3ccco3)cc1)C(C#N)=C(N)O2` (stereo unspecified), the viability is 95.1%.

Take `CC(C)CC(N=C1NC(C)(C)Cc2ccccc21)C(=O)O` (stereo unspecified): the viability is 111%.

In the case of `COc1ccc(CC(=O)Nc2ccc(-c3nnc(-c4ccc(C)cc4)o3)cc2)cc1`, the viability was 30.9% (active).

Take `CCCCCCc1cc2cc(-c3nnc(-c4cccc(OC)c4)o3)c(=O)oc2cc1O`: the viability is 64.8%.

Take `COc1ccc(C(=O)Nc2ccc(F)cc2F)cc1`: the viability is 99.5%.

As to `Nc1nonc1-c1nc2ccccc2n1Cc1ccc(F)cc1`, the viability is 52.3%.

`COc1ccc(C)c(Cn2c(-c3nonc3N)nc3ccccc32)c1`: the viability was 42.2% (active).

Take `O=C(c1cccc(S(=O)(=O)N2CCOCC2)c1)N1CCOCC1`: the viability was 104%.

`O=C(NCCCn1ccnc1)Nc1ccc(Cl)cc1Cl`: the viability is 102%.

In the case of `Cc1ccc(NC(=S)NC(NC(=O)Cc2cccc3ccccc23)C(Cl)(Cl)Cl)cc1` (stereo unspecified), the viability is 49.6% (active).

As to `COc1ccc(-c2nnc(SCc3cccnc3)o2)cc1`, the viability is 105%.

In the case of `CCN1CCc2c(C#N)c(NCc3ccccc3)nc(NCCO)c2C1`, the viability was 86.2%.

As for `Cn1c2ccccc2c2c(C(=O)N3CCN(c4ccc(F)cc4)CC3)cn(C3CCCC3)c(=O)c21`, the viability was 85.9%.

For the compound `Cc1ccc(N(Cc2ccc(C(=O)Nc3ccccc3C(=O)NCc3ccco3)cc2)S(C)(=O)=O)cc1C`, the viability was 97%.

With `CC1CCc2c(sc3nc4n(c(=O)c23)CCS4)C1` (stereo unspecified), the viability was 104%.

`Cc1ccc(C)c(NC2=NCC(=O)N2c2ccc3c(c2)OCCO3)c1`: the viability is 120%.

`COc1cccc(NC(=O)Cc2ccc(C)cc2)c1`: the viability is 91.5%.

In the case of `CC(C)CCNc1nc(N2CCCC2)c2c(c1C#N)CCN(C)C2`, the viability is 30.8% (active).

As for `OCCCN1c2ccccc2Nc2nnc(-c3ccccc3)cc21`, the viability is 89.3%.

With `CC1=CC(C)(C)Nc2ccc(OC(=O)C(Cc3ccccc3)N3C(=O)C4CCCCC4C3=O)cc21` (stereo unspecified), the viability was 94.3%.

In the case of `O=C1Nc2ccccc2C12Nc1ccccc1S2` (stereo unspecified), the viability was 92.1%.

`CCCc1[nH]nc2c1C(c1ccc(OC)c(Cn3nc(C)c(Br)c3C)c1)C(C#N)=C(N)O2` (stereo unspecified): the viability was 95.9%.

In the case of `O=c1c2ccccc2nc(N/N=C/c2ccccc2)n1O`, the viability is 99.1%.

For `CCOc1ccc(S(=O)(=O)Nc2ccc(S(=O)(=O)Nc3cc(OC)ccc3OC)cc2)cc1`, the viability was 105%.

Consider `CCOc1ccc(NS(=O)(=O)c2ccc(OCC(=O)NCCCOC)cc2)cc1`, for which the viability was 40.2% (active).

In the case of `O=C(CN1CCCCCC1)N1c2ccccc2Sc2ccc(C(F)(F)F)cc21`, the viability was 96%.

With `CNc1nc(SC)nc(N(C#N)CC(=O)OC)n1`, the viability is 107%.

Consider `O=C(Cn1c(=O)sc2ccccc21)Nc1nc2c(s1)CCCC2`, for which the viability is 100%.

With `COC(=O)c1cc(OC)ccc1-c1ccc(OC)cc1`, the viability is 90.1%.

`CCOC(=O)c1sc(C)c2c1NC(C)(c1cccc3ccccc13)NC2=O` (stereo unspecified): the viability was 78.7%.

Take `COC(=O)c1ccccc1NC(=O)Cc1ccccc1OC`: the viability is 102%.

With `COc1ccc(C2CC(c3cccs3)=Nc3ccccc3S2)cc1OC` (stereo unspecified), the viability was 93.6%.

In the case of `CC(=O)c1sc(NC(=O)c2ccc(C)cc2)nc1C`, the viability was 105%.

For the compound `COC(=O)c1cc2nc(-c3ccccc3)cc(C(F)(F)F)n2n1`, the viability is 97.7%.

As to `C/C(=N\NC(=O)c1ccc(C)cc1)C1C(=O)c2ccccc2C1=O`, the viability was 103%.

With `Nc1c(C(=O)NCc2ccccc2)nnn1Cc1cccc(Cl)c1`, the viability was 44.6% (active).

For the compound `Cc1ccc(Nc2nnc(SCc3ccccc3)s2)cc1`, the viability is 102%.

Turning to `O=C(CCn1c(SCC(=O)c2ccccc2)nc2ccccc2c1=O)NCc1ccc(F)cc1`, the viability was 103%.

As for `O=C1C=C(c2ccc(Cl)cc2)C(=O)N1Nc1ccccc1`, the viability is 49.3% (active).

With `CC(=O)NC1=NN(C(C)=O)C(C)(c2ccc(Cl)s2)S1` (stereo unspecified), the viability is 67.1%.

For the compound `Cc1ccc(-n2c(SCC(=O)Nc3ccc4c(c3)OCO4)nnc2-c2ccccn2)cc1`, the viability is 42.1% (active).

For `Cc1nc(SCC(=O)Nc2cc(C)on2)c2c(C)c(C)sc2n1`, the viability was 99.4%.

`CCOC(=O)c1sc(NC(=O)c2ccncc2)nc1C`: the viability is 98.9%.

As to `CC1(C)NC(=O)N(CCCCSc2ccc(Cl)cc2)C1=O`, the viability was 95%.

Regarding `O=C(CC(O)(C(F)(F)F)C(F)(F)F)Nc1ccc(Cl)c(Cl)c1`, the viability is 22.4% (active).

On to `CN(C)c1ccnc2sc3c(=O)n(-c4ccc(Cl)cc4)cnc3c12`, for which the viability was 102%.

As to `C/C=C/C(=O)Nc1nnc(C(C)C)s1`, the viability was 103%.

With `CCOC(=O)CSc1nnc(CNC(=O)c2ccco2)n1-c1ccc(F)cc1`, the viability was 103%.

As for `CC(=O)Nc1ccc(S(=O)(=O)N2CCN(C(=O)c3ccccc3F)CC2)cc1`, the viability was 105%.

`COc1ccccc1Nc1nc(N)nc(CN(C)C2CCCCC2)n1`: the viability was 94.3%.

With `Cc1ccccc1N1CCN(CCCOc2ccc3c(C)cc(=O)oc3c2)CC1`, the viability was 94%.

Regarding `COC(=O)C(NC(C)=O)(Nc1nc2c(s1)CCCC2)C(F)(F)F` (stereo unspecified), the viability was 103%.

As for `CCOc1cc(N2CCOCC2)c(OCC)cc1NC(=O)COc1cccc2cccnc12`, the viability is 31% (active).

For `Cn1c(=O)n(C)c2cc(C(=O)Nc3ccc4c(c3)OCO4)ccc21`, the viability is 48.5% (active).

Regarding `CC(C)N1C(=S)SC(C)(C)C1n1oc(=O)n(-c2ccc(Cl)c(Cl)c2)c1=O` (stereo unspecified), the viability is 87.5%.

`CCOc1ccc(N=C2NC(=O)S/C2=C\c2ccc(O)cc2)cc1`: the viability is 102%.
